# Assay outcomes deposited in PubChem BioAssay by several laboratories.
# ABCG2 inh – ABCG2 efflux pump inhibitors, primary screen, multiplex with ABCB1, IgMXP3 cells, flow cytometry; Broad substrate specificity ATP-binding cassette transporter ABCG2 (Homo sapiens), Q9UNQ0; 190,000 compounds, 0.1% hits; JC-1 efflux; inhibition, % at 6.6 µM;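 active = inhibition above 80%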;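 note: 0% = DMSO and 100% = nicardipine control wells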
# Target sequence (Q9UNQ0 whole entry, looked up): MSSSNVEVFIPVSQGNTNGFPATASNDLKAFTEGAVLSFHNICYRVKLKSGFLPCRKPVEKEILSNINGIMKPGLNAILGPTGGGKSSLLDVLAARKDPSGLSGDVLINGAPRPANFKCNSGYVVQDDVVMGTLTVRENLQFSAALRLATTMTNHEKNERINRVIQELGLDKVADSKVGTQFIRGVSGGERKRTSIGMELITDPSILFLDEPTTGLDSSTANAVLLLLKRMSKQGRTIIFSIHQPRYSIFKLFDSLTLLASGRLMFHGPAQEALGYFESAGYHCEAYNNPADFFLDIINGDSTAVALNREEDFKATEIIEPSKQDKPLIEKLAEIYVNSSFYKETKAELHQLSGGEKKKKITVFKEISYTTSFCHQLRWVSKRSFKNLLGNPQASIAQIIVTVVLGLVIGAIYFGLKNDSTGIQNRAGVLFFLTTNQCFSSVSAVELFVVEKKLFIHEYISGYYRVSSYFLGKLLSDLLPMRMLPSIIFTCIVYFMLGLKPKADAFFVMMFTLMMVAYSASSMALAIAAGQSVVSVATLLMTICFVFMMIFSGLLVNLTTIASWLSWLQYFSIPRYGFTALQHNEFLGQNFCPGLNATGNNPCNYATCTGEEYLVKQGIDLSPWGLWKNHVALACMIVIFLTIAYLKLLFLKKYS
#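 Test system: IgMXP3 (ABCG2) plus far-red-tagged CCRF-Adr (ABCB1) cells. Reagent: JC-1 dye as substrate. Timing: 10 min exposure at 25 °C with rotation, no wash. Measured by: flow cytometric JC-1 green MFI at 530 nm. Read-out: percent efflux inhibition, scaled nicardipine 100% to DMSO 0%. Control set: nicardipine and DMSO wells.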
# ABCB1 inh – ABCB1 efflux pump inhibitors, primary screen, cell-based, multiplex, flow cytometry, ABCG2 counter-screen; ATP-dependent translocase ABCB1 (Homo sapiens), P08183; CCRF-Adr cells, JC-1 efflux; inhibition, % at 6.6 µM; 190,000 compounds, 0.067% hits; AID 1326, 2008; in the data active = inhibition above about 40%;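 note: 0% = vehicle and 100% = reference inhibitor; higher value means more JC-1 retained so stronger ABCB1 efflux block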
# NCF1 inh – p47phox/p22phox peptide binding inhibitors, primary screen, biochemical, uHTS, NADPH oxidase regulatory subunit; Neutrophil cytosol factor 1 (Homo sapiens), P14598; fluorescence polarization, 2 h; inhibition, % at 24.7 µM; 220,000 compounds, 0.53% hits; AID 1274, 2008;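 active = inhibition above about 30%, limit read from the data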;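 note: 0% = p47phox with labelled peptide and 100% = labelled peptide alone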
# Diaph act CS – compounds boosting diaphorase resazurin reduction – biochemical, uHTS, resorufin fluorescence, counter-screen for diaphorase-coupled primary assays, primary screen | Diaphorase/resazurin coupled assay, 16 min; hits give high values; 1 = vehicle wells, 0 = NADH-free wells | activation factor at 20 µM | 190,000 compounds, 0.005% hits | AID 1229, 2008;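 active = diaphorase activity raised at least twofold by the compound at 20 µM; inactive = activation factor below 2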
#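 Assay system: bacterial diaphorase enzyme (C. kluyveri) / Input: enzyme 0.07 U/mL final / Medium: 50 mM HEPES pH 7.4 with 4.542 mM MgCl2, 0.005% Tween 20 / Doses: single compound dose of 20 µM, 1% DMSO final / Incubation: 16 min enzyme reaction, ambient temperature / Signal: fluorescence, excitation 544 nm and emission 590 nm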
# Efa HMGR inh – inhibitors of E. faecalis class II HMGR, primary screen, biochemical, Enterococcus faecalis | HMG-CoA reductase (Enterococcus faecalis, mvaE) | purified E. faecalis HMGR, NADPH absorbance 340 nm kinetic | inhibition, % at 10 µM | 190,000 compounds, 0.41% hits | AID 1066, 2008;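 active = inhibition above a set limit, the median over all tested compounds plus 3 SD, cut at about 9.5% in these data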;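 note: enzyme runs in reverse so mevalonate oxidation gives rising NADPH absorbance; 0% = complete reaction with DMSO and 100% = background rate lacking mevalonate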
# Diaph inh CS – diaphorase inhibitors and chemical oxidizers, primary screen, counter-screen for diaphorase-coupled primary assays, biochemical, uHTS, resorufin fluorescence | diaphorase resazurin-to-resorufin fluorescence, NADH, 16 min; bacterial (C. kluyveri) enzyme, not human | 190,000 compounds, 0.69% hits | inhibition, % at 20 µM;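 active = primary screen inhibition at 20 µM above a set limit, cut at about 50% in these data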;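 note: plate controls were DMSO with full reaction for no effect and wells lacking NADH for full effect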
#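 Test system: Clostridium kluyveri diaphorase enzyme / Quantity: diaphorase at 0.14 U/mL in enzyme working solution / Incubation: 16-min room-temperature incubation before reading / Benchmarks: NADH-free wells as positive control, DMSO-only neutral wells / Signal: resorufin fluorescence 544/590 nm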
# An asterisk follows results filed as active; nt = no result shown; ! = not confirmed by another sample. A selection: hits, their analogues and other compounds. The true share with any hit is near 1.6%.
SMILES,ABCG2 inh,ABCB1 inh,NCF1 inh,Diaph act CS,Efa HMGR inh,Diaph inh CS
N#C/C(=C\c1ccc(N2CCOCC2)o1)C(=O)Nc1ccc(O)cc1,6,0,-16,0.7,0,25
COc1ccc(CCNC(=O)c2cc(-c3ccco3)on2)cc1OC,4,0,-15,1,-2,2
C/C(CC(=O)NC1CCCCC1)=N\NC(=O)COc1ccc(C)cc1Br,2,1,-3,1,28*,4
CCCN(CCC)C(=O)CSc1nc2c(sc(=S)n2-c2ccc(OCC)cc2)c(=O)[nH]1,-5,-1,-15,0.2,-3,80*
CC1=C(C(=O)OCc2ccc3c(c2)OCO3)C(c2ccc(O)c([N+](=O)[O-])c2)NC(=O)N1 (stereo unspecified),2,1,5,0.5,-5,52*
C#CCOCCOCCOCCNc1nc(N2CCN(C(=O)C(Cc3ccc(O)cc3)n3cc(C(N)CC(C)C)nn3)CC2)nc(N2CCN(C(=O)C(Cc3cc4ccccc4[nH]3)n3cc(C(N)C(C)CC)nn3)CC2)n1 (stereo unspecified),-1,0,nt,1.3,-6,-34
O=C1c2cccc3c(N4CCCCC4)ccc(c23)C(=O)N1c1ccccc1O,13,4,-48,0.4,-3,61*
O=C(NCc1ccco1)C1CCCCN1S(=O)(=O)c1ccc(F)cc1 (stereo unspecified),2,1,-9,0.9,4,10
CC1CCCN(C(=S)SCC(=O)c2cc(Br)cc(Br)c2O)C1 (stereo unspecified),0,0,-10,0.4,-2,62*
CC(C)N(C(=O)Nc1ccc2nsnc2c1)C(C)C,1,0,3,0.4,-5,60*
CCOC(=O)c1ccc(NC(=O)CSc2n[nH]c(-c3ccncc3)n2)cc1,-3,0,-10,0.5,-3,51*
O=C(CSc1nc(C2CCCCC2)n(-c2ccccc2)n1)NCC(F)(F)F,23,1,41*,0.9,-7,10
N#CC1=C(N)NC(SCC(=O)c2ccc(Cl)cc2)=C(C#N)C12CCCC2,0,0,-12,0.8,-3,17
Cc1ccc(OCCN(C)C)c([N+](=O)[O-])c1,4,1,-2,1,1,4
CCCn1c(=S)[nH]c2ccccc2c1=O,6,0,-2,0.8,15*,19
CCN1CCN(CCCNC(=O)Cn2cc3c(n2)CCCC3)CC1,-1,-1,-12,1,-6,3
Cc1ccc(-c2nnc3ccc(SCC(=O)N4CCc5ccccc54)nn23)cc1,4,2,-13,0.8,-9,17
CNC(=O)COC(=O)/C=C/c1ccco1,3,0,0,1,-5,4
Cc1ccc2nc(C)/c(=N\O)c(C)nc2c1,3,0,-11,0.9,3,13
O=[N+]([O-])c1c(NCCO)cc(N2CCC3(CC2)OCCO3)c2nonc12,20,2,-8,0.4,-7,55*
COc1ccc(C(=O)ON=C2C=C(C)C(=O)C(C)=C2)cc1,29,2,-9,1,2,0
O=C(CNC(=O)C1CCCCC1)Nc1ccccc1Cl,3,0,53*,0.9,-6,15
O=[N+]([O-])c1cc(-c2ncccn2)c([N+](=O)[O-])s1,2,0,-2,0.5,-4,51*
CCOC(=O)C1=C(Cc2ccc(OC)cc2)C(=O)c2ccccc2C1=O,-1,0,93*,0.7,1,31
CCOC(=O)N1CCN(C(=O)c2ccc3c(=O)n(-c4ccc(OC)cc4OC)c(=S)[nH]c3c2)CC1,-1,0,5,0.6,0,44
Cc1cccc(NC(=O)CC2Nc3cccc4cccc(c34)NC2=O)c1 (stereo unspecified),3,1,-15,0.3,2,68*
COc1ccc(N(C)C(=O)Nc2ccc3c(c2)nnn3C)cc1,6,0,-10,0.8,1,23
